# Reference: paper PMC4257570 (Basic & Clinical Pharmacology & Toxicology, 2014)
# “And” between values parts separate entries of the source, which are not always exact repeats. Equal values may be shown once.
# Columns and labels:
# [1] = ref unpublished data; cited from earlier work
# [2] = cited from earlier work
# [3] = no reference given; cited from earlier work
# [4] = cited from earlier work; remark: listed apart in the source
# [5] = Population pharmacokinetic analysis; type: in vivo, human
# Procedure, shortened: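 Oral doses were 2.5–75 mg single and 2.5–60 mg/day multiple; only vortioxetine-alone data from interaction studies were used. Models were two-compartment with lag time and first-order absorption and elimination (one- and three-compartment also tested). Covariates, including CYP genotype-inferred metaboliser status, were added forward then deleted backward. Bootstrap gave 95% CIs.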
# [6] = non-compartmental analysis, healthy young subjects
compound,measurement,setting,value
"Cc1cc(C(=O)O)ccc1Sc1ccccc1N1CCNCC1 [Lu AA34443, 3-methyl-4-(2-piperazine-1-yl-phenylsulfanyl)-benzoic acid]",Crossing of the blood–brain barrier,[1],incapable of crossing the blood–brain barrier
"Br.Cc1ccc(Sc2ccccc2N2CCNCC2)c(C)c1 [vortioxetine, 1-[2-(2,4-dimethyl-phenylsulfanyl)-phenyl]-piperazine hydrobromide]",Absolute bioavailability for oral administration,[2],75%
same,Clearance (oral clearance),[2]; [6],47 L/h
same,Elimination half-life,[2]; [6],57 h
same,Renal clearance,[3],negligible
same,Change of CL/F of vortioxetine when co-administered with bupropion,[4]; bupropion (CYP2D6 inhibitor),reduced approximately by half
same,Increase of vortioxetine exposure with co-administration of bupropion,[4]; bupropion (CYP2D6 inhibitor),approximately 2 fold
same,Decrease of AUC of vortioxetine with co-administration of rifampicin,[4]; rifampicin (broad CYP inducer),72%
same,Effect of co-administration of omeprazole on vortioxetine steady-state exposure,[4]; single dose of omeprazole (CYP2C19 inhibitor),no effects
same,CL/F of CYP2C19 EMs relative to PMs,[5]; CYP2C19 EM vs PM,1.4 times
same,"Oral clearance (CL/F), estimate","[5]; CYP2D6-inferred extensive metabolisers (EM), final model",34.1 L/h
same,"Oral clearance (CL/F), estimate","[5]; CYP2D6-inferred intermediate metabolisers (IM), final model",26.6 L/h
same,"Oral clearance (CL/F), estimate","[5]; CYP2D6-inferred poor metabolisers (PM), final model",18.1 L/h
same,"Oral clearance (CL/F), estimate","[5]; CYP2D6-inferred ultra metabolisers (UM), final model",52.9 L/h
same,CL/F of CYP2D6 extensive metabolisers relative to poor metabolisers,[5]; CYP2D6 EM vs PM,1.9 times
same,"Oral clearance (CL/F), population mean","[5]; all healthy subjects, oral dosing, from the base model",32.7 L/h and 33 L/h
same,"Absorption rate constant (ka), estimate",[5]; final model,0.142 h⁻¹
same,Interindividual variability (IIV) of CL/F,[5]; final model,42%
same,Interindividual variability (IIV) of V2/F,[5]; final model,31%
same,Interindividual variability (IIV) of ka,[5]; final model,51%
same,"Lag-time (ALAG), estimate",[5]; final model,0.781 h
same,"Volume of distribution, peripheral comp (V3/F), estimate",[5]; final model,661 L
same,Age on CL/F,"[5]; final model, covariate effect",0.277 L/hr/yr
same,Height on V2/F,"[5]; final model, covariate effect",17.4 L/cm
same,half-life,"[5]; human, plasma, im, Estimated mean t1/2, CYP2D6-inferred metabolic status IM",73 h
same,Vd/F,"[5]; human, plasma, oral",1970 L
same,half-life,"[5]; human, plasma, oral, Estimated mean t1/2, CYP2D6-inferred metabolic status EM",60 h
same,half-life,"[5]; human, plasma, oral, Estimated mean t1/2, CYP2D6-inferred metabolic status PM",104 h
same,half-life,"[5]; human, plasma, oral, Estimated mean t1/2, CYP2D6-inferred metabolic status UM",42 h
same,"V2/F, population mean","[5]; men, sex as only covariate",1940 L
same,Sum of the central and peripheral volumes of distribution (V2/F + V3/F),"[5]; population mean, oral administration",2600 L
same,Higher exposure in a subject compared with the population mean,[5]; subject vs population mean of 44 years,≤ 40%
same,"CL/F, population mean","[5]; women, sex as only covariate",30 L/h
same,"V2/F, population mean","[5]; women, sex as only covariate",1810 L
